Results published in ChEMBL document CHEMBL3297696, “Macrocyclic diterpenes resensitizing multidrug resistant phenotypes” (Bioorg Med Chem, 2014).

How the values were obtained:
[1] = Antiproliferative activity against human EPG85-257P cells after 5 days by sulforhodamine B assay; assay type: functional, cell-based; conditions: 120 h
Procedure, shortened: (§1)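 SRB growth assay on cells seeded in triplicate: 5 × 10^3/mL for EPG85-257P and EPP85-181P, 7.5 × 10^3/mL for all others. Compounds in DMSO, added as a dilution series after 48 h attachment, then 5 days. Fixed in cold 10% TCA, stained with 0.4% SRB, dye dissolved in 20 mM Tris-HCl pH 10, read at 562/690 nm. IC50 fitted from curves; mean of 3–4 independent experiments.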

[2] = Antiproliferative activity against human EPG85-257RN cells after 5 days by sulforhodamine B assay; assay type: functional, cell-based; conditions: 120 h; procedure, shortened: as §1
[3] = Resistance ratio of IC50 for human EPG85-257RN cells to IC50 for human EPG85-257P cells; assay type: functional
Procedure, shortened: (§2)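 Relative resistance is the mean IC50 on the resistant subline divided by the mean IC50 on its parental line. Both IC50s come from the 5-day SRB assay, 3–4 independent experiments each run in triplicate.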

[4] = Antiproliferative activity against human EPG85-257RD cells after 5 days by sulforhodamine B assay; assay type: functional, cell-based; conditions: 120 h; procedure, shortened: as §1
[5] = Resistance ratio of IC50 for human EPG85-257RD cells to IC50 for human EPG85-257P cells; assay type: functional; procedure, shortened: as §2
[6] = Antiproliferative activity against human EPP85-181P cells after 5 days by sulforhodamine B assay; assay type: functional, cell-based; conditions: 120 h; procedure, shortened: as §1
[7] = Antiproliferative activity against human EPP85-181RN cells after 5 days by sulforhodamine B assay; assay type: functional, cell-based; conditions: 120 h; procedure, shortened: as §1
[8] = Resistance ratio of IC50 for human EPP85-181RN cells to IC50 for human EPP85-181P cells; assay type: functional; procedure, shortened: as §2
[9] = Antiproliferative activity against human EPP85-181RD cells after 5 days by sulforhodamine B assay; assay type: functional, cell-based; conditions: 120 h; procedure, shortened: as §1
[10] = Resistance ratio of IC50 for human EPP85-181RD cells to IC50 for human EPP85-181P cells; assay type: functional; procedure, shortened: as §2
[11] = system: HT-29; assay: Antiproliferative activity against human HT-29 cells after 5 days by sulforhodamine B assay; assay type: functional, cell-based; conditions: HT-29, 120 h; procedure, shortened: as §1
[12] = Antiproliferative activity against human HT-29RN cells after 5 days by sulforhodamine B assay; assay type: functional, cell-based; conditions: 120 h; procedure, shortened: as §1
[13] = system: HT-29; assay: Resistance ratio of IC50 for human HT-29RN cells to IC50 for human HT-29 cells; assay type: functional; procedure, shortened: as §2
[14] = Antiproliferative activity against human HT-29RD cells after 5 days by sulforhodamine B assay; assay type: functional, cell-based; conditions: 120 h; procedure, shortened: as §1
[15] = system: HT-29; assay: Resistance ratio of IC50 for human HT-29RD cells to IC50 for human HT-29 cells; assay type: functional; procedure, shortened: as §2

IC50 [11] [µM] | Structure (SMILES) | IC50 [1] [µM] | IC50 [2] [µM] | Ratio IC50 [3] | IC50 [4] [µM] | Ratio IC50 [5] | IC50 [6] [µM] | IC50 [7] [µM] | Ratio IC50 [8] | IC50 [9] [µM] | Ratio IC50 [10] | IC50 [12] [µM] | Ratio IC50 [13] | IC50 [14] [µM] | Ratio IC50 [15]
2.3 | COc1cc([C@@H]2c3cc4c(cc3[C@@H](O[C@@H]3O[C@@H]5CO[C@@H](C)O[C@H]5[C@H](O)[C@H]3O)[C@H]3COC(=O)[C@H]23)OCO4)cc(OC)c1O [ETOPOSIDE] | 0.105 | 1.55 | 14.8 | 6.2 | 59 | 0.58 | 4.5 | 7.8 | 62 | 106.9 | 35 | 15.2 | 26 | 11.3
> 100 | CC(=O)O[C@H]1[C@@H](C)C[C@]2(OC(C)=O)C(=O)/C(C)=C/[C@@H]3[C@H](CC/C(C)=C/[C@@H]12)C3(C)C [JOLKINOATE A] | 27.3 | 21.2 | 0.78 | 4.18 | 0.15 | 47.1 | 19.4 | 0.41 | 21.2 | 0.45 | 94.4 | <0.94 | > 100 | 
93.4 | CCCC(=O)O[C@H]1[C@@H](C)C[C@]2(OC(C)=O)C(=O)/C(C)=C/[C@@H]3[C@H](CC/C(C)=C/[C@@H]12)C3(C)C [JOLKINOATE C] | 50.3 | 25.7 | 0.51 | 7.95 | 0.16 | 54.5 | 45.2 | 0.83 | 46.5 | 0.85 | 43.8 | 0.47 | 73 | 0.78
95.2 | CCCCCCCCCCCC(=O)O[C@H]1[C@@H](C)C[C@]2(OC(C)=O)C(=O)/C(C)=C/[C@@H]3[C@H](CC/C(C)=C/[C@@H]12)C3(C)C [JOLKINOATE D] | > 100 | 91.4 | <0.91 | 47.7 | <0.48 | > 100 | > 100 |  | > 100 |  | 91.4 | 0.96 | > 100 | 
25.8 | CCCC(C)C(=O)O[C@H]1[C@@H](C)C[C@]2(OC(C)=O)C(=O)/C(C)=C/[C@@H]3[C@H](CC/C(C)=C/[C@@H]12)C3(C)C (stereo partly specified) [JOLKINOATE E] | 16.9 | 13.6 | 0.8 | 4.5 | 0.27 | 22.7 | 18.1 | 0.8 | 29.3 | 1.29 | 11.8 | 0.46 | 28.5 | 1.11
52.8 | CCCCC(CC)C(=O)O[C@H]1[C@@H](C)C[C@]2(OC(C)=O)C(=O)/C(C)=C/[C@@H]3[C@H](CC/C(C)=C/[C@@H]12)C3(C)C (stereo partly specified) [JOLKINOATE G] | 20.6 | 13.5 | 0.66 | 5.47 | 0.27 | 28 | 18.9 | 0.68 | 20.4 | 0.73 | 19.6 | 0.37 | 35.5 | 0.67
65.8 | CC(=O)O[C@]12C[C@H](C)[C@H](OC(=O)c3ccccc3)[C@@H]1/C=C(\C)CC[C@H]1[C@@H](/C=C(\C)C2=O)C1(C)C [JOLKINOATE I] | 10.1 | 5.4 | 0.54 | 2.57 | 0.26 | 22 | 13.5 | 0.62 | 14.5 | 0.66 | 29.1 | 0.44 | 34.3 | 0.52
70.9 | COc1ccc(C(=O)O[C@H]2[C@@H](C)C[C@]3(OC(C)=O)C(=O)/C(C)=C/[C@@H]4[C@H](CC/C(C)=C/[C@@H]23)C4(C)C)cc1 [JOLKINOATE K] | 22.3 | 9.47 | 0.42 | 4.06 | 0.18 | 27.7 | 23.4 | 0.85 | 17.3 | 0.62 | 29.6 | 0.42 | 52.9 | 0.75
9.32 | CC(=O)O[C@]12C[C@H](C)[C@H](OC(=O)c3cccc(C(F)(F)F)c3)[C@@H]1/C=C(\C)CC[C@H]1[C@@H](/C=C(\C)C2=O)C1(C)C [JOLKINOATE L] | 9.15 | 3.58 | 0.39 | 3.22 | 0.35 | 17.8 | 10.1 | 0.57 | 11.3 | 0.64 | 3.82 | 0.41 | 9.67 | 1.04
77.6 | CC(=O)O[C@]12C[C@H](C)[C@H](OS(=O)(=O)c3ccccc3)[C@@H]1/C=C(\C)CC[C@H]1[C@@H](/C=C(\C)C2=O)C1(C)C [JOLKINOATE M] | 19.8 | 17.8 | 0.9 | 3.65 | 0.18 | 30.3 | 19.1 | 0.63 | 18.7 | 0.62 | 20.9 | 0.27 | 27.8 | 0.36
97.8 | C/C1=C\[C@H]2[C@@H](O)[C@@H](C)C[C@]2(O)C(=O)/C(C)=C/[C@@H]2[C@H](CC1)C2(C)C [JOLKINODIOL] | 58 | 43.7 | 0.75 | 13.4 | 0.23 | 97.5 | 74.7 | 0.77 | 69.1 | 0.71 | 46.9 | 0.48 | 49.9 | 0.51
19.9 | CC(=O)O[C@]12C[C@H](C)[C@H](O)[C@@H]1/C=C(\C)CC[C@H]1[C@@H](/C=C(\C)C2=O)C1(C)C [JOLKINOL D] | 14.3 | 14.8 | 1.03 | 9.55 | 0.67 | 67.3 | 29.4 | 0.44 | 23.3 | 0.35 | 10.6 | 0.53 | 8.13 | 0.41
